This is an account of results in ChEMBL document CHEMBL3526048, “In vitro metabolism of rivoglitazone, a novel peroxisome proliferator-activated receptor γ agonist, in rat, monkey, and human liver microsomes and freshly isolated hepatocytes” (Drug Metab Dispos, 2011).

The target in one series is T1, Cytochrome P450 1A2 (Homo sapiens, UniProt P05177).
T1 sequence (P05177 whole entry): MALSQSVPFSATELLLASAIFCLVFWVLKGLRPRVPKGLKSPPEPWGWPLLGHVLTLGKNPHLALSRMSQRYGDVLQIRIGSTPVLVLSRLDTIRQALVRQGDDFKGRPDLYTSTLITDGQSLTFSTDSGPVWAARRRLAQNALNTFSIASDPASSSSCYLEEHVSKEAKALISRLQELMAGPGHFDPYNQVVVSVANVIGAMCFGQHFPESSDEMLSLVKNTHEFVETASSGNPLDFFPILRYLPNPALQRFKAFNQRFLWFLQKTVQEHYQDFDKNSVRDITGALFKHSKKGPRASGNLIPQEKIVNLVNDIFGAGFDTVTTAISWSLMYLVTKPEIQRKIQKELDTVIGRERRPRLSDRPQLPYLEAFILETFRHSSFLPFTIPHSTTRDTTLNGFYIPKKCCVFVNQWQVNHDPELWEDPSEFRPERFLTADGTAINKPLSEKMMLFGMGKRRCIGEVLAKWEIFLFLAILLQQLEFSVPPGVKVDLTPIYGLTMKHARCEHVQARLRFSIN
Nature of the series: Activity of human CYP1A2 expressed in microsomes isolated from baculovirus infected insect cell assessed as enzyme-mediated 5-hydroxy-5-(4-((6-methoxy-1-methyl-1H-benzo[d]imidazol-2-yl)methoxy)benzyl)thiazolidine-2,4-dione formation at 20 uM after 2 hrs by radio-HPLC/LC-MS/MS analysis in presence of NADPH-generating system and NADPH-generating system/SAM. Format: ADME. The gist of the method: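 Baculovirus/insect-cell microsomes expressing single human CYPs, 1 mg/ml protein, with 50 mM potassium phosphate (pH 7.4) or 100 mM Tris-HCl (pH 7.5). NADPH-generating system: 2 mM NADP⁺, 20 mM glucose 6-phosphate, 2 units/ml G6PDH, 10 mM MgCl₂. [¹⁴C]rivoglitazone at 20 μM, 2 h at 37°C with shaking. Control used insect-cell control supersomes. Stopped with acetonitrile; supernatant concentrated under nitrogen; metabolites analysed by radio-HPLC, LC-MS and LC-MS/MS.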

A further series concerns the target Cytochrome P450 2C9 (Homo sapiens, UniProt P11712). Nature of the series: Activity of human CYP2C9 expressed in microsomes isolated from baculovirus infected insect cell assessed as enzyme-mediated 2-amino-3-((1-carboxy-2-(4-((6-methoxy-1-methyl-1H-benzo[d]imidazol-2-yl)methoxy)phenyl)ethyl)disulfanyl)propanoic acid formation at 20 uM after 2 hrs by radio-HPLC/LC-MS/MS analysis. The class given is ADME. A digest of the protocol:
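Baculovirus-insect-cell microsomes expressing the human CYP (1 mg/ml protein) were incubated with [14C]rivoglitazone (20 μM) in 50 mM potassium phosphate (pH 7.4) or 100 mM Tris-HCl (pH 7.5) with an NADPH-generating system (2 mM NADP+, 20 mM glucose 6-phosphate, 2 units/ml G6PDH, 10 mM MgCl2) for 2 h at 37°C. Insect-cell control supersomes served as the control. Reactions were stopped with acetonitrile, and the concentrated supernatants were analysed by radio-HPLC, LC-MS and LC-MS/MS.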

Series [1] addresses T2, UDP-glucuronosyltransferase 1A3 (Homo sapiens, UniProt P35503).
T2 sequence (P35503 whole entry): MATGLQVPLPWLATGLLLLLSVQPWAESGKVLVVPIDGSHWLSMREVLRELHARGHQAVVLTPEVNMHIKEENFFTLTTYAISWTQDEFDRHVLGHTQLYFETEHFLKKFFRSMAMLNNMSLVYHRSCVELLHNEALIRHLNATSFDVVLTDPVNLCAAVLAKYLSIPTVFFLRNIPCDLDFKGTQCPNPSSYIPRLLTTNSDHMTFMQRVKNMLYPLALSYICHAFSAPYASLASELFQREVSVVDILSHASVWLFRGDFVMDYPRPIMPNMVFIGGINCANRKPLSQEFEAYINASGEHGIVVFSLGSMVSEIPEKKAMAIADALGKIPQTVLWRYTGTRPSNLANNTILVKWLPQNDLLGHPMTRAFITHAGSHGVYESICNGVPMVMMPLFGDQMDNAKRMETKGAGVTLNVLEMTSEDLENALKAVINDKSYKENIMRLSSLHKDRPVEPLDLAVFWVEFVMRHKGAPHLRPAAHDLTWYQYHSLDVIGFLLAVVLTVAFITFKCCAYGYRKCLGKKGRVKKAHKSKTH
Description: Activity of human UGT1A3 expressed in microsomes isolated from baculovirus infected insect cell assessed as enzyme-mediated 2-mercapto-3-(4-((6-methoxy-1-methyl-1H-benzo[d]imidazol-2-yl)methoxy)phenyl)propanamide formation at 20 uM after 4 hrs by radio-HPLC/LC-MS/MS analysis in presence of NADPH-generating system and NADPH-generating system/SAM in presence of UDPGA and UDPGA/SAM. The class given is ADME.

The target in series [2] is T3, UDP-glucuronosyltransferase 1A6 (Homo sapiens, UniProt P19224).
T3 sequence (P19224 whole entry): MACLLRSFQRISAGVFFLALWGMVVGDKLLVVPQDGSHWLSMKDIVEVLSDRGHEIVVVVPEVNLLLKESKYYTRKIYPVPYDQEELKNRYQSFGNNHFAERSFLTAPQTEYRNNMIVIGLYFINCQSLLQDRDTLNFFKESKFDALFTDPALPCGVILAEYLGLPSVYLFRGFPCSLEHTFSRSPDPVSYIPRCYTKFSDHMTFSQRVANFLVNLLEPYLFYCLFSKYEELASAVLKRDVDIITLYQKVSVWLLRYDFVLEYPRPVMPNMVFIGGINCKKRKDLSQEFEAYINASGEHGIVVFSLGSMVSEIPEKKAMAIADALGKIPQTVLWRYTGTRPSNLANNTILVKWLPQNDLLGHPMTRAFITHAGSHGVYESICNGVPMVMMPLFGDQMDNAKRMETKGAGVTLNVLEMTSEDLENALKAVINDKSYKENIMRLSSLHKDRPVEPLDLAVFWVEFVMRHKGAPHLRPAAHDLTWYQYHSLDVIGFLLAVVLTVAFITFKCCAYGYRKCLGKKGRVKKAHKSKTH
Description: Activity of human UGT1A6 expressed in microsomes isolated from baculovirus infected insect cell assessed as enzyme-mediated (2S,3S,4S,5R,6R)-6-((1-carboxy-2-(4-((6-methoxy-1-methyl-1H-benzo[d]imidazol-2-yl)methoxy)phenyl)ethylthio)carbonylamino)-3,4,5-trihydroxytetrahydro-2H-pyran-2-carboxylic acid formation at 20 uM after 4 hrs by radio-HPLC/LC-MS/MS analysis in presence of UDPGA. Format: ADME.

Series [3] is described as follows: Drug metabolism in cynomolgus monkey liver microsomes assessed as formation of 3-(4-((6-methoxy-1-methyl-1H-benzo[d]imidazol-2-yl)methoxy)phenyl)-2-(methylsulfonyl)propanamide at 20 uM after 2 hrs by radio-HPLC/LC-MS/MS analysis in presence of NADPH-generating system/SAM. Format: ADME, Macaca fascicularis. (In general: Liver microsomes are vesicles of endoplasmic reticulum, rich in cytochrome P450 enzymes.)

Sequence of Cytochrome P450 2C9 (P11712 whole entry): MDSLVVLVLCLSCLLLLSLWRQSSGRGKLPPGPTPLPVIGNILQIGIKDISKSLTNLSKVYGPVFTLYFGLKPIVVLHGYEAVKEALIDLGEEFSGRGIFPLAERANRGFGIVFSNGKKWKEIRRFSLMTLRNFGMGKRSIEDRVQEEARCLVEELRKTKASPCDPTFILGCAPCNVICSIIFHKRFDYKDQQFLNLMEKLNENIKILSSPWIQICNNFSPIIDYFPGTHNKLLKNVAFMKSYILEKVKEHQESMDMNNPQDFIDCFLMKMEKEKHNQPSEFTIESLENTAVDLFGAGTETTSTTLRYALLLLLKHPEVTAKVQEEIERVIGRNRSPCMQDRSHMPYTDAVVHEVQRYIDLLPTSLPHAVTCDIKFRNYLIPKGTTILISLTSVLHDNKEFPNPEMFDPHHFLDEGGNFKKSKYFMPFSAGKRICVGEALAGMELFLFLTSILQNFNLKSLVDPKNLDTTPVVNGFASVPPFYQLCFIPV

Take `COc1ccc2nc(COc3ccc(C[14CH]4SC(=O)NC4=O)cc3)n(C)c2c1.Cl` (racemic): the Drug metabolism result is on record as “metabolite_detected” at Cytochrome P450 1A2; “metabolite_not_detected” at Cytochrome P450 2C9; “metabolite_not_detected” in series [1]; “metabolite_not_detected” in series [2]; “metabolite_detected” in series [3].
